Key:
CYP2C9 = CYP2C9 (Homo sapiens, UniProt P11712); experiment: Time dependent inhibition of human CYP2C9 diclofenac 4'-hydroxylase activity assessed as decrease in enzyme activity at 100 uM preincubated for 30 mins by IC25-shift assay; type: ADME; conditions: probe diclofenac (4'-hydroxylation)
In short: (§1)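 IC25-shift assay. Pooled HLMs or recombinant CYP3A4/3A5/3A7 were preincubated 30 min at 37°C with CYP3cide, with or without NADPH (1.3 mM) (N=2). Mixture diluted 10-fold into probe substrate (~KM) at 37°C. Metabolites analysed by LC/MS/MS. Readout: % decrease in activity vs control.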

CYP3A [1] = target: T1, CYP3A (Homo sapiens, UniProt P08684+P20815+P24462+Q9HB55); experiment: Time dependent inhibition of human CYP3A midazolam 1'-hydroxylase activity assessed as decrease in enzyme activity at 1 uM preincubated for 30 mins by IC25-shift assay; type: ADME; conditions: probe midazolam (1'-hydroxylation); in short: as §1
CYP3A [2] = target: T1, CYP3A; experiment: Time dependent inhibition of human CYP3A testosterone 6beta-hydroxylase activity assessed as decrease in enzyme activity at 5 uM preincubated for 30 mins by IC25-shift assay; type: ADME; conditions: probe testosterone (6beta-hydroxylation); in short: as §1
CYP3A4 [3] = target: T2, CYP3A4 (Homo sapiens, UniProt P08684); experiment: Time dependent inhibition of midazolam 1'-hydroxylase activity of human recombinant CYP3A4 harboring human P450 oxidoreductase and b5 assessed as decrease in enzyme activity at 0.050 uM preincubated for 30 mins by IC25-shift assay; type: ADME; conditions: recombinant CYP3A4 with human P450 oxidoreductase and b5, probe midazolam (1'-hydroxylation); in short: as §1
T2 sequence (P08684 whole entry): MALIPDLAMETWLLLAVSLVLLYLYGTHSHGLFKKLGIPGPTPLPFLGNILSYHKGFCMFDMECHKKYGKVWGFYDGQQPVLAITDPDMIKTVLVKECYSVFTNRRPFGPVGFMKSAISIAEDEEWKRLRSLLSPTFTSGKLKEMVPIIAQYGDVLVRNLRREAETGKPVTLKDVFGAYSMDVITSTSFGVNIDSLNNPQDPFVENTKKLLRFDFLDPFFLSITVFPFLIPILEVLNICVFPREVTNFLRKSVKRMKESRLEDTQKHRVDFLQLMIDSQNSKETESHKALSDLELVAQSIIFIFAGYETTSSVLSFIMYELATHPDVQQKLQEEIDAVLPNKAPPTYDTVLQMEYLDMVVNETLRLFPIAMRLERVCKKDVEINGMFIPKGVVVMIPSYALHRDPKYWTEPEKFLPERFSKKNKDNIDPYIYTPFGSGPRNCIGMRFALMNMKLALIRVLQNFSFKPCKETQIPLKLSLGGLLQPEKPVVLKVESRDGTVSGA

CYP3A4 [4] = target: T2, CYP3A4; experiment: Time dependent inhibition of testosterone 6beta-hydroxylase activity of human recombinant CYP3A4 in presence of human P450 oxidoreductase and b5 assessed as decrease in enzyme activity at 0.050 uM preincubated for 30 mins by IC25-shift assay; type: ADME; conditions: recombinant CYP3A4 with human P450 oxidoreductase and b5, probe testosterone (6beta-hydroxylation); in short: as §1
CYP3A7 = CYP3A7 (Homo sapiens, UniProt P24462); experiment: Time dependent inhibition of midazolam 1'-hydroxylase activity of human recombinant CYP3A7 harboring human P450 oxidoreductase and b5 assessed as decrease in enzyme activity at 100 uM preincubated for 30 mins by IC25-shift assay; type: ADME; conditions: recombinant CYP3A7 with human P450 oxidoreductase and b5, probe midazolam (1'-hydroxylation); in short: as §1
Sequence of CYP3A7 (P24462 whole entry): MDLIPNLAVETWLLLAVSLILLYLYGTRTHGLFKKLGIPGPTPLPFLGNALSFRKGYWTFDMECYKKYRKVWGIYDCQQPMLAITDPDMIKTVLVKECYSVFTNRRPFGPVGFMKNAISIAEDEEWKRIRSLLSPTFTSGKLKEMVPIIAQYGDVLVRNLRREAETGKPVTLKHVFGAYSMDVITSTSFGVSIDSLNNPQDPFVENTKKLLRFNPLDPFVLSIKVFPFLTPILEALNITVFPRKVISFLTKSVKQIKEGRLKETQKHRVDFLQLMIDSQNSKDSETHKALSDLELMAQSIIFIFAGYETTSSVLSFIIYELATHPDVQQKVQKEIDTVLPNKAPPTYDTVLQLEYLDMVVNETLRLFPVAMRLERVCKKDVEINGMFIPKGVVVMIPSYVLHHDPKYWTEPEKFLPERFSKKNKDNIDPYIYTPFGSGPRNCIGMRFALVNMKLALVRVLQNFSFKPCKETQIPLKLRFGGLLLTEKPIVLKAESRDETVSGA

Cytochrome P450 2B6 = Cytochrome P450 2B6 (Homo sapiens, UniProt P20813); experiment: Reversible inhibition of human CYP2B6 bupropion hydroxylase activity; type: ADME
Sequence of Cytochrome P450 2B6 (P20813 whole entry, canonical isoform): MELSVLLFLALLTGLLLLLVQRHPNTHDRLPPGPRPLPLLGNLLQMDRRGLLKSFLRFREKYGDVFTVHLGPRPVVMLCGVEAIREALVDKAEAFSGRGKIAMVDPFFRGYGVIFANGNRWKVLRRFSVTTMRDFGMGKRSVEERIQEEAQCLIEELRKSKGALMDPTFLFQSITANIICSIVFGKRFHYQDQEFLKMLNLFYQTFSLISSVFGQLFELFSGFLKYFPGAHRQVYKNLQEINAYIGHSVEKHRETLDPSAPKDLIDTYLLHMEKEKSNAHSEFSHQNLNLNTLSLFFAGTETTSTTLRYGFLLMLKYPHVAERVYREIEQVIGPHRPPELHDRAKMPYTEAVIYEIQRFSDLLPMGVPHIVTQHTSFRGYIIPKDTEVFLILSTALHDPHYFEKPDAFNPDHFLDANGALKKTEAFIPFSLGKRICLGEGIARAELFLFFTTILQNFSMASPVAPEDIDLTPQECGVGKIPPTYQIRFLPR
In short: (§2)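 Reversible IC50 with pooled HLM or recombinant CYP3A7 (with POR and b5), protein 0.010–0.10 mg/ml depending on isoform. Probe substrate at its experimentally derived KM. Metabolite formation measured by LC/MS/MS. IC50 determinations run in duplicate.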

Cytochrome P450 2C9 = Cytochrome P450 2C9 (Homo sapiens, UniProt P11712); experiment: Reversible inhibition of human CYP2C9 diclofenac 4'-hydroxylase activity; type: ADME; in short: as §2
Sequence of Cytochrome P450 2C9 (P11712 whole entry): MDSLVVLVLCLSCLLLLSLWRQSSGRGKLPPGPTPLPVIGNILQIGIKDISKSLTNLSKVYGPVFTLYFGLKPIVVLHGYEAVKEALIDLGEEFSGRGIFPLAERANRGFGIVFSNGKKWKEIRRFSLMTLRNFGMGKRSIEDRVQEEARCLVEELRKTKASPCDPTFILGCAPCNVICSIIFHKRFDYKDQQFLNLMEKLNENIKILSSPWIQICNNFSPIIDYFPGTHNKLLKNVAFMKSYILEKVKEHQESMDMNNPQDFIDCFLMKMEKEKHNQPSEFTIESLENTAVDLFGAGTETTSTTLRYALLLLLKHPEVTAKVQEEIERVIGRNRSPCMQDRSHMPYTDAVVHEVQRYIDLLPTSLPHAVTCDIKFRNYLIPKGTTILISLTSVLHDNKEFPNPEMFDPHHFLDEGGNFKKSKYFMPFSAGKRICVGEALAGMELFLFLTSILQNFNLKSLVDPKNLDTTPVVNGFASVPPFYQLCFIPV

Cytochrome P450 2D6 = Cytochrome P450 2D6 (Homo sapiens, UniProt P10635); experiment: Reversible inhibition of human CYP2D6 dextromethorphan O-demethylase activity; type: ADME
Sequence of Cytochrome P450 2D6 (P10635 whole entry): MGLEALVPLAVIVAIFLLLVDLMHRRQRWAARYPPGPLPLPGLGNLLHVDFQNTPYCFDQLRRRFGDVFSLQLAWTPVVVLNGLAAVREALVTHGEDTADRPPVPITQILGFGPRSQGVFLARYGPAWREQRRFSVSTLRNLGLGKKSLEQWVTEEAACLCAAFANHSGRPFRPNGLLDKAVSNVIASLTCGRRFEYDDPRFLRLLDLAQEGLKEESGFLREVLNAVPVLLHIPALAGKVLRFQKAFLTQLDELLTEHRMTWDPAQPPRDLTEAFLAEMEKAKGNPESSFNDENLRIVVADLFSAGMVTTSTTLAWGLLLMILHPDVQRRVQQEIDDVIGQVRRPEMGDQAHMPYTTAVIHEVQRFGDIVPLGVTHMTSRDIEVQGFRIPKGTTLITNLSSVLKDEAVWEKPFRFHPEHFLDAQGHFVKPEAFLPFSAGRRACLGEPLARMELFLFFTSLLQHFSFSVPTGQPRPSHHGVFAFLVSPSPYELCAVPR

CYP3A [5] = target: T1, CYP3A; experiment: Reversible inhibition of human CYP3A felodipine oxidase activity; type: ADME; conditions: probe felodipine (oxidation); in short: as §2
CYP3A [6] = target: T1, CYP3A; experiment: Reversible inhibition of human CYP3A midazolam 1'-hydroxylase activity; type: ADME; conditions: probe midazolam (1'-hydroxylation); in short: as §2
CYP3A [7] = target: T1, CYP3A; experiment: Reversible inhibition of human CYP3A testosterone 6beta-hydroxylase activity; type: ADME; conditions: probe testosterone (6beta-hydroxylation); in short: as §2
Cytochrome P450 3A4 [8] = target: T3, Cytochrome P450 3A4 (Homo sapiens, UniProt P08684); experiment: Reversible inhibition of midazolam 1'-hydroxylase activity of human recombinant CYP3A4 harboring human P450 oxidoreductase and b5; type: ADME
T3 sequence (P08684 whole entry): as the sequence (P08684 whole entry) above
In short: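 IC50 was measured with baculovirus-expressed CYP3A4 plus POR and cytochrome b5 (P450:reductase:b5 1:5:7), with substrate at its experimentally derived KM, in duplicate. Enzyme was 0.010 mg/ml for midazolam 1'-hydroxylation and 0.020 mg/ml for testosterone 6β-hydroxylation.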

CYP1A2 = CYP1A2 (Homo sapiens, UniProt P05177); experiment: Time dependent inhibition of human CYP1A2 phenacetin O-deethylase activity assessed as decrease in enzyme activity at 100 uM preincubated for 30 mins by IC25-shift assay; type: ADME; conditions: probe phenacetin (O-deethylation); in short: as §1
Sequence of CYP1A2 (P05177 whole entry): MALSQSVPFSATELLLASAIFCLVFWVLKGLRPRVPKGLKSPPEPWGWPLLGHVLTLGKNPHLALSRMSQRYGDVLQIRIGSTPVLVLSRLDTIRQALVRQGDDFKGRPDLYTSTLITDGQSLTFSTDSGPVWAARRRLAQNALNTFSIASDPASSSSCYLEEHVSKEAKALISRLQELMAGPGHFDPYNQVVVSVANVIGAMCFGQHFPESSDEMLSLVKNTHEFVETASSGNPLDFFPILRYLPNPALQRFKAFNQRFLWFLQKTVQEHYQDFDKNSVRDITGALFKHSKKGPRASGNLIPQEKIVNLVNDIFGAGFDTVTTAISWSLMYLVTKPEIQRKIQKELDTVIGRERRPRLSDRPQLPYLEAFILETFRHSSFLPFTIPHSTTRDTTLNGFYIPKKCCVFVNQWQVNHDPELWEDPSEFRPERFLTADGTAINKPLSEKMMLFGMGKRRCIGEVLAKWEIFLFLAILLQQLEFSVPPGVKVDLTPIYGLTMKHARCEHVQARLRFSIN

CYP2B6 = CYP2B6 (Homo sapiens, UniProt P20813); experiment: Time dependent inhibition of human CYP2B6 bupropion hydroxylase activity assessed as decrease in enzyme activity at 100 uM preincubated for 30 mins by IC25-shift assay; type: ADME; conditions: probe bupropion (hydroxylation); in short: as §1
Sequence of CYP2B6 (P20813 whole entry): as the sequence (P20813 whole entry, canonical isoform) above

Cytochrome P450 3A4 [9] = target: T3, Cytochrome P450 3A4; experiment: Inhibition of testosterone 6beta-hydroxylase activity of human recombinant CYP3A4 in presence of human P450 oxidoreductase and b5 assessed as decrease in enzyme activity preincubated for 30 mins by LC-MS/MS analysis; type: ADME
Cytochrome P450 3A5 [10] = target: T4, Cytochrome P450 3A5 (Homo sapiens, UniProt P20815); experiment: Inhibition of midazolam 1'-hydroxylase activity of human recombinant CYP3A5 harboring human P450 oxidoreductase and b5 assessed as decrease in enzyme activity preincubated for 30 mins by LC-MS/MS analysis; type: ADME
In short: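 rCYP3A5 with POR and b5 (0.010 mg/ml for midazolam, 0.020 mg/ml for testosterone) preincubated 30 min at 37°C with 2 µM inhibitor, ±NADPH (1.3 mM), N=2. Mixture then diluted 10-fold into probe substrate at ~KM at 37°C. Activity expressed as percent of control remaining, reported as decrease in activity.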
Target sequence in this assay (P20815 whole entry): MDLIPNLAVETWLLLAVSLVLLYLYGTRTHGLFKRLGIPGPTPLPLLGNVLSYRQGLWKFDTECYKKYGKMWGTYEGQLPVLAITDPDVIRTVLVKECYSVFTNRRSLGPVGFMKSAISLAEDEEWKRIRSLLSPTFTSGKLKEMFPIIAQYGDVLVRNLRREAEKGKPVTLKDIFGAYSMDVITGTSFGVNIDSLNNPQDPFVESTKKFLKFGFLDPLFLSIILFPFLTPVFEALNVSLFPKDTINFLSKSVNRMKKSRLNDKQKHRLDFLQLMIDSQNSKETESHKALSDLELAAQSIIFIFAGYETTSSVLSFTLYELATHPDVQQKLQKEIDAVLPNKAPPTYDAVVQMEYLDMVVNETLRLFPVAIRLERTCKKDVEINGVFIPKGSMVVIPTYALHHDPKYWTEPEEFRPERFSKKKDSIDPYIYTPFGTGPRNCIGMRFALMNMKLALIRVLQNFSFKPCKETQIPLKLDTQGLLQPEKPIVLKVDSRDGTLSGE

CYP3A4 [11] = target: T2, CYP3A4; experiment: Irreversible inhibition of human recombinant CYP3A4 harboring human P450 oxidoreductase and b5 assessed as residual midazolam 1'-hydroxylase activity in presence of NADPH relative to control; type: ADME; conditions: recombinant CYP3A4 with human P450 oxidoreductase and b5, probe midazolam (1'-hydroxylation)
Cytochrome P450 3A4 [12] = target: T3, Cytochrome P450 3A4; experiment: Drug metabolism assessed as human recombinant CYP3A4 in presence of human P450 oxidoreductase and b5-mediated 1-((3S)-1-(1-methyl-3-(1-methyl-5-p-tolyl-1H-pyrazol-4-yl)-1H-pyrazolo[3,4-d]pyrimidin-4-yl)pyrrolidin-3-yl)-2,3,4,5-tetrahydropyridinium formation at 10 uM by HPLC-MS analysis in presence of NADPH; type: ADME; conditions: recombinant enzyme
In short: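 Recombinant CYP3A4 or CYP3A5 (50 pmol/ml final) added, without preincubation, to 10 µM CYP3cide with NADPH (final 1 mM) in 100 mM phosphate pH 7.4. Trapping incubations also held 200 µM KCN or 5 mM GSH (final). Incubated 1 h at 37°C, quenched with acetonitrile, dried, reconstituted. Metabolites analysed by LC/Orbitrap ESI-MS.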

CYP3A5*3/*3 = experiment: Inhibition of CYP3A5*3/*3 in human liver microsomes assessed as midazolam 1'-hydroxylase activity at 0.56 uM after 10 mins; type: ADME; conditions: liver microsomes (CYP3A5*3/*3 genotype), probe midazolam (1'-hydroxylation)
In short: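 Genotyped individual HLMs (0.1 mg/ml) preincubated at 37°C with CYP3cide (0–1.3 μM; 10 min in the two-donor study, 5 min in the 30-donor study), with or without 1.3 mM NADPH (N=3). Mixture diluted 20-fold into 23 μM midazolam for 6 min. 1'-OH-midazolam measured. Readout: % of vehicle/no-NADPH control activity.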

[13] = Fraction unbound in human liver microsomes at 0.8 mg/ml; type: ADME
Cytochrome P450 3A5 [14] = target: T4, Cytochrome P450 3A5; experiment: Drug metabolism assessed as human recombinant CYP3A5 in presence of human P450 oxidoreductase and b5-mediated 1-((3S)-1-(1-methyl-3-(1-methyl-5-p-tolyl-1H-pyrazol-4-yl)-1H-pyrazolo[3,4-d]pyrimidin-4-yl)pyrrolidin-3-yl)-2,3,4,5-tetrahydropyridinium formation at 10 uM by HPLC-MS analysis in presence of KCN and NADPH; conditions: recombinant enzyme
Target sequence in this assay (P20815 whole entry, looked up): as the sequence (P20815 whole entry) above

Sequence of CYP2C9 (P11712 whole entry): as the sequence (P11712 whole entry) above

inhibition at 30 min, 100 µM (CYP2C9): 5.4%
inhibition at 30 min, 1 µM (CYP3A [1]): 47%
inhibition at 30 min, 5 µM (CYP3A [2]): 53%
inhibition at 30 min, 0.05 µM (CYP3A4 [3]): 87%
inhibition at 30 min, 0.05 µM (CYP3A4 [4]): 74%
inhibition at 30 min, 100 µM (CYP3A7): 15%
IC50 (Cytochrome P450 2B6): 88 µM
IC50 (Cytochrome P450 2C9): > 100 µM
IC50 (Cytochrome P450 2D6): 71 µM
IC50 (CYP3A [5]): 0.16 µM
IC50 (CYP3A [6]): 0.33 µM
IC50 (CYP3A [7]): 1.4 µM
IC50 (Cytochrome P450 3A4 [8]): 0.03 µM
inhibition at 30 min, 100 µM (CYP1A2): 17%
inhibition at 30 min, 100 µM (CYP2B6): 2.4%
Ki (Cytochrome P450 3A4 [9]): 0.17 µM
Ki (Cytochrome P450 3A5 [10]): 2 µM
activity (CYP3A4 [11]): 16%
Drug metabolism (Cytochrome P450 3A4 [12]): metabolite_detected
inhibition at 10 min, 0.56 µM (CYP3A5*3/*3): > 85%
fraction unbound [13]: 0.56
Drug metabolism (Cytochrome P450 3A5 [14]): metabolite_detected
SMILES: Cc1ccc(-c2c(-c3nn(C)c4ncnc(N5CC[C@H](N6CCCCC6)C5)c34)cnn2C)cc1

— ChEMBL document CHEMBL3526089, “Selective mechanism-based inactivation of CYP3A4 by CYP3cide (PF-04981517) and its utility as an in vitro tool for delineating the relative roles of CYP3A4 versus CYP3A5 in the metabolism of drugs” (Drug Metab Dispos, 2012)
